Assay results taken from ChEMBL document CHEMBL3992547, “Antimicrobial activity of rhodanine-3-acetic acid derivatives” (Bioorg Med Chem, 2017).
≈ marks a conversion by molar mass, not a printed value. Calls of active or inactive are those of the source. The calls are words filed in the database; no cut-off is given here.

Tests used:
[1] = system: Pichia kudriavzevii; experiment: Antifungal activity against Candida krusei E28 after 24 to 48 hrs hrs by microdilution broth assay; type: functional
Outline: (§1)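 Broth microdilution per CLSI M27-A3 and M38-A2 in RPMI 1640 with glutamine, buffered to pH 7.0 with MOPS. Compounds are diluted in DMSO. Final inoculum is 5 × 10³ CFU/mL for yeasts and 0.5–5 × 10⁴ CFU/mL for moulds. Plates are incubated in the dark at 35 °C in humid air and read visually and/or at 540 nm after 24 and 48 h. MIC is ≥80% growth reduction (IC₈₀) for yeasts and ≥50% (IC₅₀) for filamentous fungi.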

[2] = system: Staphylococcus aureus; experiment: Antibacterial activity against Staphylococcus aureus CCM 4516/08 incubated for 48 hrs under dark condition by microdilution broth assay; type: functional; conditions: CCM 4516/08, 48 h
Outline: (§2)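 Broth microdilution per M07-A07, modified, in Mueller-Hinton broth adjusted to pH 7.4 (±0.2). Inoculum is prepared in sterile water to McFarland 0.5 (1.5 × 10⁸ CFU/mL). Plates are incubated in the dark at 35 °C in humid air. MIC is read after 24 and 48 h as at least 95% growth reduction versus control (IC₉₅).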

[3] = system: Lichtheimia corymbifera; experiment: Antifungal activity against Absidia corymbifera 272 after 24 to 48 hrs hrs by microdilution broth assay; type: functional; outline: as §1
[4] = system: Mycobacterium kansasii; experiment: Antimycobacterial activity against Mycobacterium kansasii isolate 235/80 after 7 days by micromethod; type: functional; conditions: isolate 235/80, 168 h
[5] = system: Staphylococcus aureus; experiment: Antibacterial activity against Staphylococcus aureus CCM 4516/08 incubated for 24 hrs under dark condition by microdilution broth assay; type: functional; conditions: CCM 4516/08, 24 h; outline: as §2
[6] = system: Candida albicans; experiment: Antifungal activity against Candida albicans ATCC 44859 after 48 hrs by microdilution broth assay; type: functional; conditions: ATCC 44859, 48 h; outline: as §1
[7] = system: Staphylococcus aureus; experiment: Antibacterial activity against methicillin-resistant Staphylococcus aureus H 5996/08 incubated for 24 hrs under dark condition by microdilution broth assay; type: functional; conditions: H 5996/08, 24 h
Outline: (§3)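 Microdilution broth method modified per M07-A07, in Mueller-Hinton broth adjusted to pH 7.4 (±0.2). Inoculum made in sterile water to 0.5 McFarland (1.5 × 10⁸ CFU/mL). Plates incubated in the dark at 35 °C in a humid atmosphere, with reads at 24 and 48 h. MIC taken as at least 95% growth reduction (IC₉₅) versus control.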

[8] = system: Aspergillus fumigatus; experiment: Antifungal activity against Aspergillus fumigatus 231 after 24 hrs by microdilution broth assay; type: functional; conditions: Aspergillus fumigatus, 231, 24 h; outline: as §1
[9] = system: Trichophyton mentagrophytes; experiment: Antifungal activity against Trichophyton mentagrophytes 445 after 72 hrs by microdilution broth assay; type: functional; conditions: Trichophyton mentagrophytes, 445, 72 h
Outline: (§4)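 Broth microdilution per CLSI M38-A2 in RPMI 1640 with glutamine, buffered to pH 7.0 with MOPS, with DMSO as diluent. Final inoculum is 0.5–5 × 10⁴ CFU/mL. Plates are incubated in the dark at 35 °C in humid air and read visually and/or at 540 nm after 72 and 120 h. MIC is at least 50% growth reduction versus control.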

[10] = system: Trichosporon asahii; experiment: Antifungal activity against Trichosporon asahii 1188 after 24 hrs by microdilution broth assay; type: functional; conditions: Trichosporon asahii, 1188, 24 h; outline: as §1
[11] = system: Mycobacterium kansasii; experiment: Antimycobacterial activity against Mycobacterium kansasii isolate 6509/96 after 21 days by micromethod; type: functional; conditions: isolate 6509/96, 504 h
[12] = system: Pseudomonas aeruginosa; experiment: Antibacterial activity against Pseudomonas aeruginosa CCM 1961 up to 500 uM incubated for 24 to 48 hrs under dark condition by microdilution broth assay; type: functional; outline: as §2
[13] = system: Staphylococcus aureus; experiment: Antibacterial activity against methicillin-resistant Staphylococcus aureus H 5996/08 incubated for 48 hrs under dark condition by microdilution broth assay; type: functional; conditions: H 5996/08, 48 h; outline: as §3
[14] = system: Escherichia coli; experiment: Antibacterial activity against Escherichia coli CCM 4517 incubated for 24 hrs under dark condition by microdilution broth assay; type: functional; conditions: CCM 4517, 24 h; outline: as §2
[15] = system: Candida tropicalis; experiment: Antifungal activity against Candida tropicalis 156 after 24 hrs by microdilution broth assay; type: functional; conditions: Candida tropicalis, 156, 24 h; outline: as §1
[16] = system: Nakaseomyces glabratus; experiment: Antifungal activity against Candida glabrata 20/I after 24 hrs by microdilution broth assay; type: functional; outline: as §1
[17] = system: Candida albicans; experiment: Antifungal activity against Candida albicans ATCC 44859 after 24 hrs by microdilution broth assay; type: functional; conditions: ATCC 44859, 24 h; outline: as §1
[18] = system: Klebsiella pneumoniae; experiment: Antibacterial activity against ESBL positive Klebsiella pneumoniae J 14368/08 up to 500 uM incubated for 24 to 48 hrs under dark condition by microdilution broth assay; type: functional; outline: as §2
[19] = Solubility of the compound in Sula's semisynthetic medium up to 1 mM; type: physicochemical
[20] = system: Mycobacterium kansasii; experiment: Antimycobacterial activity against Mycobacterium kansasii isolate 6509/96 after 14 days by micromethod; type: functional; conditions: isolate 6509/96, 336 h
[21] = system: Enterococcus; experiment: Antibacterial activity against Enterococcus sp. J 14365/08 incubated for 48 hrs under dark condition by microdilution broth assay; conditions: J 14365/08, 48 h
[22] = system: Klebsiella pneumoniae; experiment: Antibacterial activity against Klebsiella pneumoniae D 11750/08 up to 500 uM incubated for 24 to 48 hrs under dark condition by microdilution broth assay; type: functional; outline: as §2
[23] = system: Mycobacterium kansasii; experiment: Antimycobacterial activity against Mycobacterium kansasii isolate 6509/96 after 7 days by micromethod; type: functional; conditions: isolate 6509/96, 168 h
[24] = system: Mycobacterium tuberculosis; experiment: Antimycobacterial activity against Mycobacterium tuberculosis H37Rv 331/88 measured after 14 days by micromethod; type: functional; conditions: H37Rv 331/88, 336 h
[25] = system: Trichophyton mentagrophytes; experiment: Antifungal activity against Trichophyton mentagrophytes 445 after 120 hrs by microdilution broth assay; type: functional; conditions: Trichophyton mentagrophytes, 445, 120 h; outline: as §4
[26] = system: Staphylococcus epidermidis; experiment: Antibacterial activity against Staphylococcus epidermidis H 6966/08 incubated for 24 hrs under dark condition by microdilution broth assay; type: functional; conditions: H 6966/08, 24 h; outline: as §2
[27] = system: Mycobacterium avium; experiment: Antimycobacterial activity against Mycobacterium avium 330/88 measured after 14 days by micromethod; type: functional; conditions: 330/88, 336 h
[28] = system: Aspergillus fumigatus; experiment: Antifungal activity against Aspergillus fumigatus 231 after 48 hrs by microdilution broth assay; type: functional; conditions: Aspergillus fumigatus, 231, 48 h; outline: as §1
[29] = system: Mycobacterium avium; experiment: Antimycobacterial activity against Mycobacterium avium 330/88 measured after 21 days by micromethod; type: functional; conditions: 330/88, 504 h
[30] = system: Trichosporon asahii; experiment: Antifungal activity against Trichosporon asahii 1188 after 48 hrs by microdilution broth assay; type: functional; conditions: Trichosporon asahii, 1188, 48 h; outline: as §1
[31] = system: Mycobacterium kansasii; experiment: Antimycobacterial activity against Mycobacterium kansasii isolate 235/80 after 14 days by micromethod; type: functional; conditions: isolate 235/80, 336 h
[32] = system: Mycobacterium tuberculosis; experiment: Antimycobacterial activity against Mycobacterium tuberculosis H37Rv 331/88 measured after 21 days by micromethod; type: functional; conditions: H37Rv 331/88, 504 h
[33] = system: Escherichia coli; experiment: Antibacterial activity against Escherichia coli CCM 4517 incubated for 48 hrs under dark condition by microdilution broth assay; type: functional; conditions: CCM 4517, 48 h; outline: as §2
[34] = system: Nakaseomyces glabratus; experiment: Antifungal activity against Candida glabrata 20/I after 48 hrs by microdilution broth assay; type: functional; outline: as §1
[35] = system: Staphylococcus epidermidis; experiment: Antibacterial activity against Staphylococcus epidermidis H 6966/08 incubated for 48 hrs under dark condition by microdilution broth assay; type: functional; conditions: H 6966/08, 48 h; outline: as §2
[36] = system: Mycobacterium kansasii; experiment: Antimycobacterial activity against Mycobacterium kansasii isolate 235/80 after 21 days by micromethod; type: functional; conditions: isolate 235/80, 504 h
[37] = system: Enterococcus; experiment: Antibacterial activity against Enterococcus sp. J 14365/08 incubated for 24 hrs under dark condition by microdilution broth assay; conditions: J 14365/08, 24 h
[38] = system: Candida tropicalis; experiment: Antifungal activity against Candida tropicalis 156 after 48 hrs by microdilution broth assay; type: functional; conditions: Candida tropicalis, 156, 48 h; outline: as §1

## O=C(O)CN1C(=O)/C(=C/c2ccc(O)cc2)SC1=S
[1]
  Activity: inactive
[2]
  MIC95: > 500 µM
[3]
  Activity: inactive
[4]
  MIC: 1000 µM (≈ 295 µg/mL)
[5]
  MIC95: 500 µM (≈ 148 µg/mL)
[6]
  MIC80: 500 µM (≈ 148 µg/mL)
[7]
  MIC95: 500 µM (≈ 148 µg/mL)
[8]
  MIC50: > 500 µM
[9]
  MIC50: > 500 µM
[10]
  MIC80: > 500 µM
[11]
  MIC: 1000 µM (≈ 295 µg/mL)
[12]
  Activity: inactive
[13]
  MIC95: > 500 µM
[14]
  MIC95: > 500 µM
[15]
  MIC80: > 500 µM
[16]
  MIC80: > 500 µM
[17]
  MIC80: 500 µM (≈ 148 µg/mL)
[18]
  Activity: inactive
[19]
  solubility: Soluble
[20]
  MIC: 1000 µM (≈ 295 µg/mL)
[21]
  MIC95: > 500 µM
[22]
  Activity: inactive
[23]
  MIC: 1000 µM (≈ 295 µg/mL)
[24]
  MIC: 1000 µM (≈ 295 µg/mL)
[25]
  MIC50: > 500 µM
[26]
  MIC95: 250 µM (≈ 73.8 µg/mL)
[27]
  MIC: 1000 µM (≈ 295 µg/mL)
[28]
  MIC50: > 500 µM
[29]
  MIC: 1000 µM (≈ 295 µg/mL)
[30]
  MIC80: > 500 µM
[31]
  MIC: 1000 µM (≈ 295 µg/mL)
[32]
  MIC: 1000 µM (≈ 295 µg/mL)
[33]
  MIC95: > 500 µM
[34]
  MIC80: > 500 µM
[35]
  MIC95: 500 µM (≈ 148 µg/mL)
[36]
  MIC: 1000 µM (≈ 295 µg/mL)
[37]
  MIC95: > 500 µM
[38]
  MIC80: > 500 µM

## O=C(O)CN1C(=O)/C(=C/c2ccccn2)SC1=S
[1]
  Activity: inactive
[3]
  Activity: inactive
[4]
  MIC: 500 µM (≈ 140 µg/mL)
[6]
  MIC80: ≥ 0.98 µM
[8]
  MIC50: ≥ 0.98 µM
[9]
  MIC50: ≥ 0.98 µM
[10]
  MIC80: ≥ 0.98 µM
[11]
  MIC: 1000 µM (≈ 280 µg/mL)
[12]
  Activity: inactive
[15]
  MIC80: ≥ 0.98 µM
[16]
  MIC80: ≥ 0.98 µM
[17]
  MIC80: ≥ 0.98 µM
[18]
  Activity: inactive
[19]
  solubility: Soluble
[20]
  MIC: 500 µM (≈ 140 µg/mL)
[22]
  Activity: inactive
[23]
  MIC: 500 µM (≈ 140 µg/mL)
[24]
  MIC: 250 µM (≈ 70.1 µg/mL)
[25]
  MIC50: ≥ 0.98 µM
[27]
  MIC: 1000 µM (≈ 280 µg/mL)
[28]
  MIC50: ≥ 0.98 µM
[29]
  MIC: 1000 µM (≈ 280 µg/mL)
[30]
  MIC80: ≥ 0.98 µM
[31]
  MIC: 1000 µM (≈ 280 µg/mL)
[32]
  MIC: 500 µM (≈ 140 µg/mL)
[34]
  MIC80: ≥ 0.98 µM
[36]
  MIC: 1000 µM (≈ 280 µg/mL)
[38]
  MIC80: ≥ 0.98 µM
